In ChEMBL document CHEMBL1132419 (J Med Chem, 1999):

Tests used:
Plasmodium falciparum = test: Antimalarial activity against chloroquine-sensitive Plasmodium falciparum NF54; format: functional, organism-based
Mus musculus [1] = test: In vivo antimalarial activity against Plasmodium berghei N on subcutaneous administration.; format: functional; settings: sc
Procedure, shortened: (§1)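 Mice, 5 per dose group, given 1, 3, 10 or 30 mg/kg once daily for 4 days by the route stated; ED values derived from the four-dose series.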

Mus musculus [2] = test: In vivo antimalarial activity against Plasmodium berghei N on oral administration.; format: functional; procedure, shortened: as §1
Plasmodium berghei = test: Antimalarial activity against Plasmodium berghei N; settings: Mus musculus

| Compound | IC50 (Plasmodium falciparum) [nM] | ED90 (Mus musculus [1]) [mg/kg] | also measured |
| --- | --- | --- | --- |
| CSc1ccc(C#[C][Al]([CH3])[CH2][C@@H]2O[C@@H]3O[C@]4(C)CC[C@H]5[C@H](C)CC[C@@H]([C@H]2C)[C@@]35OO4)cc1 | 8.4 |  |  |
| C[C@H]1[C@H]([CH2][Al]([CH3])[C]#Cc2ccc(F)cc2)O[C@@H]2O[C@]3(C)CC[C@H]4[C@H](C)CC[C@@H]1[C@@]24OO3 | 8.3 |  |  |
| C[C@H]1[C@H](c2ccco2)O[C@@H]2OC3(C)CC[C@H]4[C@H](C)CC[C@@H]1[C@@]24OO3 (single isomer, unassigned) | 1.4 | 2 | ED90 (Mus musculus [2]): 24 mg/kg |
| C[C@H]1[C@H](c2ccc(C(C)(C)C)o2)O[C@@H]2OC3(C)CC[C@H]4[C@H](C)CC[C@@H]1[C@@]24OO3 (single isomer, unassigned) | 10 |  |  |
| COc1cc(OC)c([C@@H]2O[C@@H]3OC4(C)CC[C@H]5[C@H](C)CC[C@@H]([C@H]2C)[C@@]35OO4)c(OC)c1 (single isomer, unassigned) | 7.8 |  |  |
| CCc1ccc([C@@H]2O[C@@H]3OC4(C)CC[C@H]5[C@H](C)CC[C@@H]([C@H]2C)[C@@]35OO4)o1 (single isomer, unassigned) | 8.6 |  |  |
| C[C@H]1[C@H](c2cccs2)O[C@@H]2OC3(C)CC[C@H]4[C@H](C)CC[C@@H]1[C@@]24OO3 (single isomer, unassigned) | 5.1 |  |  |
| C[C@H]1[C@H](c2cccn2Cc2ccco2)O[C@@H]2OC3(C)CC[C@H]4[C@H](C)CC[C@@H]1[C@@]24OO3 (single isomer, unassigned) | 9.4 |  |  |
| C[C@H]1[C@H](c2cccn2Cc2ccccc2)O[C@@H]2OC3(C)CC[C@H]4[C@H](C)CC[C@@H]1[C@@]24OO3 (single isomer, unassigned) | 16 |  |  |
| C[C@H]1[C@H](c2cccn2C)O[C@@H]2OC3(C)CC[C@H]4[C@H](C)CC[C@@H]1[C@@]24OO3 (single isomer, unassigned) | 4.6 | 1.2 | ED50 (Mus musculus [1]): 0.7 mg/kg; ED90 (Mus musculus [2]): 8.5 mg/kg |
| C[C@H]1[C@H](c2cn(C)c3ccccc23)O[C@@H]2OC3(C)CC[C@H]4[C@H](C)CC[C@@H]1[C@@]24OO3 (single isomer, unassigned) | 4 |  |  |
| CCOC(=O)Cn1cccc1[C@@H]1O[C@@H]2OC3(C)CC[C@H]4[C@H](C)CC[C@@H]([C@H]1C)[C@@]24OO3 (single isomer, unassigned) | 9.1 |  |  |
| C=CCOc1ccc([C@@H]2O[C@@H]3OC4(C)CC[C@H]5[C@H](C)CC[C@@H]([C@H]2C)[C@@]35OO4)c(OCC=C)c1 (single isomer, unassigned) | 6.6 |  |  |
| COc1ccc2cc([C@@H]3O[C@@H]4OC5(C)CC[C@H]6[C@H](C)CC[C@@H]([C@H]3C)[C@@]46OO5)c(OC)cc2c1 (single isomer, unassigned) | 9 |  |  |
| Cc1ccc([C@@H]2O[C@@H]3OC4(C)CC[C@H]5[C@H](C)CC[C@@H]([C@H]2C)[C@@]35OO4)o1 (single isomer, unassigned) | 5.2 | 2 | ED50 (Mus musculus [1]): 0.9 mg/kg; ED50 (Mus musculus [2]): 15.5 mg/kg; ED90 (Mus musculus [2]): 43 mg/kg |
| COc1ccc([C@@H]2O[C@@H]3OC4(C)CC[C@H]5[C@H](C)CC[C@@H]([C@H]2C)[C@@]35OO4)c(OC)c1 (single isomer, unassigned) | 4.2 |  |  |
| C[C@@H]1CC[C@H]2[C@@H](C)C(=O)O[C@@H]3O[C@@]4(C)CC[C@@H]1[C@]32OO4 [ARTEMISININ] |  | 8.5 | ED50 (Mus musculus [1]): 3 mg/kg |
| CCO[C@H]1O[C@@H]2O[C@@]3(C)CC[C@H]4[C@H](C)CC[C@@H]([C@H]1C)[C@@]24OO3 [ARTEMOTIL] |  | 0.5 | ED50 (Mus musculus [1]): 0.3 mg/kg; ED50 (Plasmodium berghei): 0.3 mg/kg |
| CCN(CC)CCCC(C)Nc1ccnc2cc(Cl)ccc12 (stereo unspecified) [CHLOROQUINE] |  | 3.1 |  |
